Only some compounds are listed: those with a hit (about 1.9% of all), similar ones and a draw of the others.
Rin1 Abl inh = inhibitors of human Rin1-Abl protein interaction; P00519+Q13671; inhibition, % at 7.35 µM; 360,000 compounds, 0.4% hits; TR-FRET Rin1/Abl binding, biochemical; in the data active means inhibition above about 5%, passing the limit was not always enough
SR-BI DiI inh = mouse SR-BI HDL lipid transfer inhibition; Q61009; ldlA[mSR-BI] CHO cells, DiI-HDL uptake fluorescence, 3 h; inhibition, % at 12.5 µM; 320,000 compounds, 0.96% hits; AID 488896;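 active means mean replicate inhibition of at least 70% and a set share of replicates each scoring 70 or more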
Target sequence (Q61009 whole entry, looked up): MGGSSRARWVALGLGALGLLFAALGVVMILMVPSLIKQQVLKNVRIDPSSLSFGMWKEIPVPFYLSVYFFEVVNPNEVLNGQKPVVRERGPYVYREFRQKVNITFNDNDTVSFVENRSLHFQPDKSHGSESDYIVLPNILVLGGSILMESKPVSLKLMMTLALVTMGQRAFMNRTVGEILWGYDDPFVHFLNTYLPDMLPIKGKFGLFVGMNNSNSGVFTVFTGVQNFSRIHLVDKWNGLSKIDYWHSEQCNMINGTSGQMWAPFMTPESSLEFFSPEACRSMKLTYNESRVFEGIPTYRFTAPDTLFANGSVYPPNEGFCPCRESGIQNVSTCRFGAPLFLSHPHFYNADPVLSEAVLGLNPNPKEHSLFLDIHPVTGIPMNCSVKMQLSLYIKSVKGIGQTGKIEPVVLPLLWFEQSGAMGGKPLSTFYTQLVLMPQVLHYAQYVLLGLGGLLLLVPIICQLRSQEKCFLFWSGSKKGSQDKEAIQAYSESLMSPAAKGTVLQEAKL
GRK2 inh = human GRK2 inhibition via aptamer displacement | AID 488847 | bead flow cytometry, FAM-aptamer displacement from GRK2 | inhibition of aptamer binding, % at 10 µM | 330,000 compounds, 0.59% hits;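 active means inhibition of aptamer binding above 40%, roughly 3 SD of noise, on plates passing a quality check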;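 further: median bead fluorescence of bound FAM aptamer so fluorescent compounds give negative values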
SR-BI uptake up = SR-BI HDL lipid transfer activation. activation, % at 12.5 µM. 320,000 compounds, 0.096% hits. CHO ldlA[mSR-BI] cells, DiI-HDL uptake fluorescence, 3 h; 100 = double the neutral-control signal. AID 504775;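 active means mean replicate activation of at least 60% and every replicate at or above 60%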
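System: LDL receptor-deficient CHO ldlA cells overexpressing murine SR-BI | Timing: 3 h uptake period with compound, 37 °C | Medium: HEPES-buffered (25 mM, pH 7.4) F12 plus 0.5% BSA | Dosing: Single-point compound dose | Signal: Bottom-read fluorescence, 550/595 nm | Read-out: Retained DiI signal reflecting DiI-HDL uptake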
A number is an active result; - = inactive; . = not tested or not shown.

SMILES	Rin1 Abl inh	SR-BI DiI inh	GRK2 inh	SR-BI uptake up
Cc1ccc(C)c(/C=N/Nc2nc3ccccc3c(=O)n2O)c1	-	.	-	.
CC1(C)CC(Cc2ccc(Cl)nc2)N(C(=O)OC(C)(C)C)C1 (centres undefined)	-	.	.	.
CC1(C2CCCC2)NC(=O)NC1=O (centres undefined)	-	-	.	-
COc1ccc(S(=O)(=O)NCc2ccco2)cc1N(C)S(=O)(=O)c1ccccc1	-	-	-	-
Cc1nn(-c2ccc(N3CCCCC3)nn2)c(C)c1CCC(=O)Nc1ccccc1F	-	-	-	-
COc1cccc(N2CC(C(=O)Nc3ccc(F)cc3)CC2=O)c1 (centres undefined)	-	-	-	-
COc1cc(OC)cc(-c2oc(=O)c3cc(OC)c(OC)cc3c2C#CCCCO)c1	-	-	-	-
O=C(N/N=C/C=C/c1ccccc1)c1cnccn1	-	-	-	240
COc1cc(/C(C)=N/Nc2ccc(C(=O)O)cc2)cc(OC)c1OC	-	-	71.0	-
O=C(Nc1ccc(Cl)cc1)c1cc(Br)ccc1OCC(=O)N1CCOCC1	-	82.4	-	-
Cc1cc(C)cc(OC(=O)C23CCC(C)(C(=O)O2)C3(C)C)c1 (centres undefined)	-	.	-	.
COc1ccc(NS(=O)(=O)c2ccc(O)c(NC(=O)c3cc4c(C)nn(-c5ccc(F)cc5)c4s3)c2)cc1	-	77	-	-
C=C1C(=O)N(C)CCC1C(CC)C(=O)OC (centres undefined)	-	.	.	.
COc1cc(/C=N/NC(=O)c2cncc(Br)c2)cc([N+](=O)[O-])c1O	-	120	-	-
CS(=O)(=O)Nc1cccc(NC(=O)C2Cc3c(-c4ccccc4)ccnc3O2)c1 (centres undefined)	-	.	.	.
COc1ccc(CC(=O)Nc2ccc(/C(C)=N/NC(=O)c3ccc(OC)cc3OC)cc2)cc1	-	74.5	-	-
CCCCN1CC(=O)N2[C@H]3c4cc(Cl)ccc4OC[C@@H]3[C@H](c3ccccc3)[C@]2(C)C1=O	-	-	-	-
COc1ccc(C(=O)Nc2cccc(C(=O)N/N=C/c3ccc(OC)cc3OC)c2)cc1	-	90	-	-
CCOc1ccc(NCc2nnc(SCC(=O)Nc3nc(-c4ccccc4)cs3)n2-c2ccccc2)cc1	-	75	-	-
Cc1cc(C)c2nc(NNC(=O)c3ccc(S(=O)(=O)N4CC(C)CC(C)C4)cc3)sc2c1 (centres undefined)	-	139	-	-
COc1ccc(NC(=O)C2CCN(S(=O)(=O)c3cccc4nonc34)CC2)c(OC)c1	-	-	-	-
Cc1cc(C(=O)COc2ccc3ccc(=O)oc3c2)c(C)n1C	-	-	-	-
O=C(CCCN1C(=O)/C(=C/c2cccs2)SC1=S)NNC(=O)c1ccccc1O	-	103.7	-	-
Cc1cccc2sc(NNC(=O)c3ccc(S(=O)(=O)N4CC(C)CC(C)C4)cc3)nc12 (centres undefined)	-	131	-	-
O=C(CN1C(=O)CCSc2ccc(S(=O)(=O)N3CCCC3)cc21)Nc1ccccc1Cl	-	-	-	-
SMILES	Rin1 Abl inh	SR-BI DiI inh	GRK2 inh	SR-BI uptake up
COc1ccc(NC(=O)CC(c2ccc(F)cc2)c2ccc(OC(C)C)cc2)cc1 (centres undefined)	-	-	-	-
CN(C)c1ccc(O)c2c1CC1CC3[C@@H](N(C)C)C(=O)C(C(N)=O)=C(O)[C@]3(O)C(=O)C1=C2O (some centres undefined)	16	-	-	-
CCOc1cc(/C=N/Nc2nc(-c3cccc(S(=O)(=O)N4CCCC4)c3)cs2)ccc1O	-	98	-	-
Cc1cc(SCC(=O)Nc2cccc(S(=O)(=O)N3CCOCC3)c2)nc2ccccc12	-	79	-	-
CCOc1cc(/C=N\NC(=O)c2ccc(NC(=O)C(C)(C)C)cc2)ccc1OC(=O)c1cccc(C)c1	-	-	-	-
COc1ccc(NC(=O)c2cc(-c3ccc(C)o3)nc3ccccc23)c(OC)c1	-	.	-	.
COCC1=C(C(=O)OC(C)OC(=O)OC(C)C)N2C(=O)[C@@H](NC(=O)/C(=N\OC)c3csc(N)n3)[C@H]2SC1 (some centres undefined)	-	87.8	-	-
O=C(CCCC(=O)NN=Cc1ccc(Cl)cc1Cl)NN=Cc1ccc(Cl)cc1Cl	-	96.1	.	-
CCn1c(C)nc2cc(C(=O)N/N=C(\C)c3ccc(OC)cc3O)ccc21	-	88	.	-
COc1ccc(-c2oc(NC(C)=O)c(C#N)c2-c2ccc(OC)cc2)cc1	-	-	-	-
CN(C(=O)c1cccc(NC(=O)Cc2cccc(NC(=O)C3CCN(C(=O)C4CCCCC4)CC3)c2)c1)C1CC1	-	-	.	-
COc1ccc(CCn2c(=O)[nH]c3cc(C(=O)N4CCN(c5ccccn5)CC4)ccc3c2=O)cc1OC	-	81	-	-
Cc1cccc2c1c1ccc3c(c1n2C)C(=O)C=CC3=O	-	-	.	-

Screens from PubChem BioAssay.
